One test relates to Hh signaling. Description: Gli luciferase reporter assay in NIH3T3-12Gli cells. The test is classed as cell-based. The note with it: for IC50: 36 h, read-out: IC50, Hh signaling induced by Shh-N conditioned medium (luciferase reporter). (In general: Reporter assays use an easily measured gene product as a stand-in for the process of interest.)
Test [1] deals with Hh signaling mediated by Smo-M2. Description: Luciferase reporter assay in NIH3T3-12Gli cells expressing Smo-M2-EYFP. The test is classed as cell-based, human.
The test system of test [2] is Hh signaling mediated by Smo-DH. Briefly: Luciferase reporter assay in NIH3T3-12Gli cells expressing Smo-DH-EYFP. The test is classed as cell-based, human. To be noted: in the absence or presence of Shh-N.
The target in a further test is Smo-DH (Homo sapiens, UniProt Q99835, D473H). Briefly: BODIPY-cyclopamine binding competition, HEK293T cells expressing Smo-DH.
Test [3] relates to Hh signaling mediated by Smo-WT. Description: Luciferase reporter assay in NIH3T3-12Gli cells expressing Smo-WT-EYFP. The test is classed as cell-based, human.
The next test has as its system Gli-1. Description: Quantitative real-time PCR, Gli-1 mRNA. The test is classed as cell-based, mouse. To be noted: NIH3T3-12Gli cells, 24 h; for Gli-1 transcription induced by Shh-N: presence of Shh-N. Summed up:
(§1)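 Total RNA is extracted with Trizol and quantified. cDNA is made with a PrimeScript reverse-transcription kit, then SYBR Green real-time PCR is run with mouse-specific primers and GAPDH as the reference gene. Relative expression is calculated by the 2(-ΔΔCt) method, with ΔCt = Ct of the target gene minus Ct of GAPDH.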

The next test concerns the target Smo-WT (Homo sapiens, UniProt Q99835). Briefly: Smo ciliary translocation assay, NIH3T3 cells expressing Smo-WT-EYFP. The test is classed as cell-based. To be noted: Shh-N 20%, SAG 100 nmol/L. The procedure, abridged: (§2)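 NIH3T3 cells were transfected with pEYFP-Smo (WT or M2), selected in 500 μg/mL G418, and monoclonal clones were picked. Clones were treated with 0.1% DMSO, 20% Shh-N conditioned medium and/or 100 nmol/L SAG, with or without test compound. Smo-EYFP was imaged directly, cilia by acetylated α-tubulin immunofluorescence, nuclei by DAPI. At least two clones were used.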

For the next test, the system named is Ptch-1. Description: Quantitative real-time PCR, Ptch-1 mRNA. The test is classed as cell-based, mouse. The note with it: NIH3T3-12Gli cell line, data not shown. Summed up: as §1
A general note: Real-time PCR tracks product formation cycle by cycle.

Another test deals with Smo-M2 (Homo sapiens, UniProt Q99835, W535L). Briefly: Smo ciliary translocation assay, NIH3T3 cells expressing Smo-M2-EYFP. The test is classed as cell-based. The note with it: Shh-N 20%, SAG 100 nmol/L. The procedure, abridged: as §2
Another test concerns NIH3T3 cells. Description: Immunoblotting of acetylated α-tubulin and total histones. The test is classed as cell-based. The note with it: 6 h treatment. In general terms: Immunoblotting shows a protein as a band on a membrane.
The test system of the next test is NIH3T3-12Gli cells. Briefly: Immunofluorescence of acetylated and detyrosinated tubulin of primary cilia. The test is classed as cell-based. The note with it: Fig. S1. The procedure, abridged: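 Reporter NIH3T3 clone (NIH3T3-12Gli, stably carrying a Gli-responsive luciferase reporter) was exposed to test compounds or conditions. Primary cilia were co-immunostained with anti-detyrosinated (glu) tubulin and anti-acetylated α-tubulin antibodies, and nuclei were stained with DAPI. Cilia were imaged by fluorescence microscopy.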

Another test concerns Gli-2. Briefly: Quantitative real-time PCR, Gli-2 mRNA. The test is classed as cell-based, mouse. To be noted: NIH3T3-12Gli cells, presence or absence of Shh-N, 24 h. The procedure, abridged: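 NIH3T3-12Gli cells are kept in either HEK293 control medium or Shh-N conditioned medium and treated in triplicate with test compound or DMSO control. RNA is extracted with Trizol, cDNA is made with a PrimeScript kit, and SYBR Green qPCR is run with mouse Gli-2 primers. Values are normalised to GAPDH and relative expression is derived by the 2(-ΔΔCt) method.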

The values below come from paper PMC4186412 (Pharmacology Research & Perspectives, 2014).

One may read the IC50 as the point on the concentration scale where inhibition reaches its midpoint.

Sequence of Smo-WT (Q99835 28-787): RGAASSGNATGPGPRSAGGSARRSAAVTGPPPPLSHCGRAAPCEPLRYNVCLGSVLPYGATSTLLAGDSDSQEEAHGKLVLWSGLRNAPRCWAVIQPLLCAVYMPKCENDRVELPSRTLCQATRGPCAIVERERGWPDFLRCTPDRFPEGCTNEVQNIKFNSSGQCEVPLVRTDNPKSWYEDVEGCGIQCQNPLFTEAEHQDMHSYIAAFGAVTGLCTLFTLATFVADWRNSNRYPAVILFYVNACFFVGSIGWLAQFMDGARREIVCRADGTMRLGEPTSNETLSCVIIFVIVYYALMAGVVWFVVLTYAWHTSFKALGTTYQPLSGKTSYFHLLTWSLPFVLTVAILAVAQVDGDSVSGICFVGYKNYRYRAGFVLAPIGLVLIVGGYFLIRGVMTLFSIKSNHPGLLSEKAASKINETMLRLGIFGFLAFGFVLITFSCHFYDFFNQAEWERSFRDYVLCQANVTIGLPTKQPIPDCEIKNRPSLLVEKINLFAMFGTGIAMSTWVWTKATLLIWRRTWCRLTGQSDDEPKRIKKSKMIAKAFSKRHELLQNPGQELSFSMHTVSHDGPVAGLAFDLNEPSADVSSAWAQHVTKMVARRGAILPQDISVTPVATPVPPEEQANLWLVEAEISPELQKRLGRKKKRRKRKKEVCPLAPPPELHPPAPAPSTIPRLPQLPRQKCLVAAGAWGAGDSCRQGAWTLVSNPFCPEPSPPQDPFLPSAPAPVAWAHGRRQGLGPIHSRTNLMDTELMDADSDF
Sequence of Smo-M2 (Q99835 28-787 W535L): as the sequence (Q99835 28-787) above, with W508L counted along it
Sequence of Smo-DH (Q99835 28-787 D473H): as the sequence (Q99835 28-787) above, with D446H counted along it

On to `CS(=O)(=O)c1ccc(C(=O)Nc2ccc(Cl)c(-c3ccccn3)c2)c(Cl)c1` [vismodegib], for which the IC50 in the test on Hh signaling came out at 19.7 nM. Moreover, the “Inhibition of Hh signaling mediated by Smo-M2” value in test [1] (in the absence of Shh-N) is “significantly inhibited”. For the same molecule, the “Concentration that fully blocked Hh pathway, Smo-M2” value in test [1] (in the presence of Shh-N) is above 10 µmol/L. In test [2], the “Inhibition of reporter activity in Smo-DH-transfected cells” value was “no inhibition”. Also, the “Inhibition of association of BODIPY-cyclopamine with Smo-DH / binding to Smo-DH” value on Smo-DH is recorded as “inability to bind Smo-DH”. The “Concentration that almost maximally blocked reporter activity” value in [3] (NIH3T3-12Gli cells expressing Smo-WT) was determined as 1 µmol/L. Besides, the “Inhibition of reporter activity of cells expressing Smo-WT-EYFP” value in [3] (in the absence of Shh-N) is “slightly but dose-dependently inhibited”. Besides, the “Gli-1 transcription induced by Shh-N” value with Gli-1 is recorded as “potently inhibited”. Also, on Smo-WT, the “Suppression of Smo localization to primary cilium induced by Shh-N and SAG” value is “effectively suppressed”. In the test on Ptch-1, the “Expression of Ptch-1 induced by Shh-N” value is listed as “effectively suppressed”. Besides, the “Effect on accumulation of Smo-M2 in cilia induced by Hh pathway stimulators” value at Smo-M2 was “did not inhibit”.
As to `O=C(CCCCCCC(=O)Nc1ccccc1)NO` [vorinostat], the “Acetylation of total histones and α-tubulin” value in the test with NIH3T3 cells is “effectively and dose dependently increased”. Moreover, in the test with Hh signaling (3 μmol/L), the “Block of reporter activity at 3 μmol/L” value was “almost completely blocked”. Besides, in the test on Hh signaling, the IC50 turned out to be 670 nM. The “Acetylation and detyrosination of primary cilia” value in the test with NIH3T3-12Gli cells was “downregulated the acetylation but not the detyrosination”. In addition, in the test on Gli-1 (absence of Shh-N), the “Gli-1 transcription, Hh pathway in off-state” value is “significantly increased”. Besides, in the test with Gli-1, the “Gli-1 transcription induced by Shh-N” value is listed as “potently inhibited”. The “Suppression of Smo localization to primary cilium induced by Shh-N and SAG” value at Smo-WT is reported as “but not vorinostat”. Also, in the test on Ptch-1, the “Expression of Ptch-1 induced by Shh-N” value is “effectively suppressed”. Moreover, in the test on Gli-2, the Gli-2 transcription result is “significantly and dose-dependently suppressed”.
